3 compounds from ChEMBL document CHEMBL4145674, “Discovery of 3-Benzyl-1-( trans-4-((5-cyanopyridin-2-yl)amino)cyclohexyl)-1-arylurea Derivatives as Novel and Selective Cyclin-Dependent Kinase 12 (CDK12) Inhibitors” (J Med Chem, 2018) can be followed below.

In brackets after ≈: the same amount, converted by molar mass. Activity calls are given as the source filed them. The calls are words filed in the database; no cut-off is given here. Bounds are passed on as bounds.

For series [1], the target named is CDK7/Cyclin H/MNAT1 (Homo sapiens, UniProt P50613).
Sequence of CDK7/Cyclin H/MNAT1 (P51946 whole entry): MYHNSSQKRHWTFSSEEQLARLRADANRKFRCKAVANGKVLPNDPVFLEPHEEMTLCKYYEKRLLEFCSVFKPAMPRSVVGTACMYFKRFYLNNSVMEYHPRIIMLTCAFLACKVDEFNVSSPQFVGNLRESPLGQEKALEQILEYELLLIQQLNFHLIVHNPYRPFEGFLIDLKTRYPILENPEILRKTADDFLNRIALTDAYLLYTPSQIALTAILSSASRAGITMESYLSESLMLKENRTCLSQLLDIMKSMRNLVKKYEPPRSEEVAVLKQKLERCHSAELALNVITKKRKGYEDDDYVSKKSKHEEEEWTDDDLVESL
Sequence of CDK7/Cyclin H/MNAT1 (P50613 whole entry): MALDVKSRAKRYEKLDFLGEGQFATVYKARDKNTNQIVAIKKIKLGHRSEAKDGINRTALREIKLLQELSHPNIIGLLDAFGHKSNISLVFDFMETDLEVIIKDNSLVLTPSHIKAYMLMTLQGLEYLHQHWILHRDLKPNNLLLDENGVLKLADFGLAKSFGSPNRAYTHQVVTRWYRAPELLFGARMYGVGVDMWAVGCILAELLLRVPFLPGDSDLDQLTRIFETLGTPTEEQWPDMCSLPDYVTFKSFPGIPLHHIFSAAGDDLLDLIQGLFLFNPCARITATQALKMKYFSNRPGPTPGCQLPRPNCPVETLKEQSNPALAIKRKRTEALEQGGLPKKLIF
Sequence of CDK7/Cyclin H/MNAT1 (P51948 whole entry, further chain): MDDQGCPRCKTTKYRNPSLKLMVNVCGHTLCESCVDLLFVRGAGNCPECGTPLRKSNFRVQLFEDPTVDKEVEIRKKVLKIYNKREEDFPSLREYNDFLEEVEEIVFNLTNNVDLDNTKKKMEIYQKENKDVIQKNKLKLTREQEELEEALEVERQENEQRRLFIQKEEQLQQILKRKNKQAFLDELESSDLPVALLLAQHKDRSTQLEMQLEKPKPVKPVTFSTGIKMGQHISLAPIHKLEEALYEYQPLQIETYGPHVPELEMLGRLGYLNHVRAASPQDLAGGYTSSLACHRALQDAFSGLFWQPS
Series [2] has as its target T1, Cyclin-dependent kinase 12 (Homo sapiens, UniProt Q9NYV4). The series can be described thus: Inhibition of CDK12 in human SK-BR-3 cells assessed as reduction in RNA polymerase 2 Ser2 phosphorylation incubated for 4 hrs by. In kind it is cell-based.
Target sequence in this assay (Q9NYV4 whole entry): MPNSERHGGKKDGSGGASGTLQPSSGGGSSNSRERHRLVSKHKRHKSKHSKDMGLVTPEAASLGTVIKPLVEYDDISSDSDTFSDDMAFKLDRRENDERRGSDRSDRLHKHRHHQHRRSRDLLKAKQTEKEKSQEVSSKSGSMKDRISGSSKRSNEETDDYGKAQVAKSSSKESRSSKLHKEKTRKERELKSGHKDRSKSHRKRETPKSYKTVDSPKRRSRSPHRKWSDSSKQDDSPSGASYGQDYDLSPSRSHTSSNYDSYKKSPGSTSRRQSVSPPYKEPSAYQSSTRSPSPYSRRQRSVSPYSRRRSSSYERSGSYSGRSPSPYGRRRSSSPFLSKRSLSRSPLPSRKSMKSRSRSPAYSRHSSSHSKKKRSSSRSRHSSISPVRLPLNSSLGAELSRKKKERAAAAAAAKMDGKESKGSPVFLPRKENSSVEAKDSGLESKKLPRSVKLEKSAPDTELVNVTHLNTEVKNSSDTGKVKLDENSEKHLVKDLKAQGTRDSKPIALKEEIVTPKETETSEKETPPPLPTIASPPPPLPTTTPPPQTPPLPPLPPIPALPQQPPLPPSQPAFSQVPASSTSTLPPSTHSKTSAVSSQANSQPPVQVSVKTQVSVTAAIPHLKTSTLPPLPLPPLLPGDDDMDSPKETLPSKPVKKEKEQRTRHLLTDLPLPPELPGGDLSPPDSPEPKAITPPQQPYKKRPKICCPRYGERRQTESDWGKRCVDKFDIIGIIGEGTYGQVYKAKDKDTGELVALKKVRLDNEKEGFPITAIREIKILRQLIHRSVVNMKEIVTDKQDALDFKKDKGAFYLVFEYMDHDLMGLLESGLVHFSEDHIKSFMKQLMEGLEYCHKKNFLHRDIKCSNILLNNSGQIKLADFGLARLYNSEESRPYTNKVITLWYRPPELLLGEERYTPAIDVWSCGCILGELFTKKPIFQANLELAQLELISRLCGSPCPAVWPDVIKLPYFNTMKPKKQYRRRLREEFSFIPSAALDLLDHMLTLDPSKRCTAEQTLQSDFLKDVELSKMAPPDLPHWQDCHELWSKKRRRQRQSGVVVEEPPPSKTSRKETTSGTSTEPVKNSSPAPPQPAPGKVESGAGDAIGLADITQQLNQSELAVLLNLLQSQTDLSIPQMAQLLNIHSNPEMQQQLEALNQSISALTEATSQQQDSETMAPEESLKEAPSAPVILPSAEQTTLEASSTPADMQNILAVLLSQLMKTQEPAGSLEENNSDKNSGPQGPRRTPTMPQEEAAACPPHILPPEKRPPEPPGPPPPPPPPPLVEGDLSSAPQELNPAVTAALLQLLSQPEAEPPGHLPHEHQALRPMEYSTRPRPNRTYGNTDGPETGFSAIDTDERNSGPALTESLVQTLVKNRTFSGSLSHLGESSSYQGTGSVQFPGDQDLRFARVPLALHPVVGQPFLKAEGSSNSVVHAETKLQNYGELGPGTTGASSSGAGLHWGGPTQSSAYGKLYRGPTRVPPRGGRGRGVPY
Series [3] concerns the target CDK9/cyclin T1 (Homo sapiens, UniProt P50750). In kind it is protein-complex assay.
Series [4] addresses CDK12/Cyclin K (Homo sapiens, UniProt Q9NYV4). Description: Inhibition of N-terminal FLAG-tagged human full-length CDK12 (1 to 1490 residues)/N-terminal His-tagged CycK (1 to 580 residues) expressed in Sf9 cells assessed as reduction in ATP-dependent ULight-4E-BP1 (Thr37/Thr46) substrate peptide phosphorylation pre-incubated for 60 mins by LANCE Ultra assay.
For series [5], the system named is SK-BR-3. Description: Growth inhibition of human SK-BR-3 cells incubated for 72 hrs by cell-titer-Glo luminescent cell viability assay. The series is classed as functional. The note with it: SK-BR-3, 72 h. Summed up:
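SK-BR-3 (ATCC) kept in medium with 10% FBS, penicillin and streptomycin, subcultured every 3 days. 3 × 10^3 cells seeded, left overnight, then compound diluted in culture medium added. Viability by CellTiter-Glo luminescence after 72 h.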

Series [6] is described as follows: Partition coefficient between 1-octanol and aqueous buffer, log D of the compound at pH 7.4 buffer by chromatography. In kind it is physicochemical. The settings on record: 1-octanol/aqueous buffer. Summed up: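 log D as octanol/buffer partition at pH 7.4, determined chromatographically.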
Series [7] concerns the target T2, Serine/threonine-protein kinase TAO1 (Homo sapiens) (UniProt Q7L7X3).
T2 sequence (whole entry): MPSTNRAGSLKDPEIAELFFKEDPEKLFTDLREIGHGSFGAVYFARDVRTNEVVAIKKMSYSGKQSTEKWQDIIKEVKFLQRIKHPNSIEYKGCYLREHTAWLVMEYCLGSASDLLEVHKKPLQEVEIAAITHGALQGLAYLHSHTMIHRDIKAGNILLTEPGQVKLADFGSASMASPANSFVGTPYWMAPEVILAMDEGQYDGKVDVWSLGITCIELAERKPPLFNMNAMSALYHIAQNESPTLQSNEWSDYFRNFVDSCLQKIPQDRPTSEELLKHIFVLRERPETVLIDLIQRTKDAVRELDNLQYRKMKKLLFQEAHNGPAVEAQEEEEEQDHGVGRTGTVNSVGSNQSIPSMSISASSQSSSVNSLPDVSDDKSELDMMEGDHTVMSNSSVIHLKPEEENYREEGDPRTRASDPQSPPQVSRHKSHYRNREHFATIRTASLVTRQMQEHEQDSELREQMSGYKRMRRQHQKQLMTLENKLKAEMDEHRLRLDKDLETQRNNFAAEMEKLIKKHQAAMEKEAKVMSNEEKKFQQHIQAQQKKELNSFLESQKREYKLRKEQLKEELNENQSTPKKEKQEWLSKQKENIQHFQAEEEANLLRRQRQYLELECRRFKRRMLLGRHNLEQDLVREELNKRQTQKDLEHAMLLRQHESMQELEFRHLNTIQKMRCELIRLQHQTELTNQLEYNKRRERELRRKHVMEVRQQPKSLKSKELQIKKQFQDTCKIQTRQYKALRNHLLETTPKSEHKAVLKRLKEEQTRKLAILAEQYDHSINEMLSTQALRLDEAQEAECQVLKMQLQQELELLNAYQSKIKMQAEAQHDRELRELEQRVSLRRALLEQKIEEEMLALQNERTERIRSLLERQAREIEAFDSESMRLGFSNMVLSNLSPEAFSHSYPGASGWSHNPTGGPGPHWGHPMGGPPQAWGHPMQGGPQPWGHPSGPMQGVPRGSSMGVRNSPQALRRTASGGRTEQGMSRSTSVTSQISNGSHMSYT
The series can be described thus: Inhibition of N-terminal GST tagged recombinant human TAOK1 (1 to 314 residues) expressed in baculovirus infected Sf9 cells at 1 uM.

For series [8], the target named is T3, Dual specificity tyrosine-phosphorylation-regulated kinase 2 (Homo sapiens) (UniProt Q92630).
T3 sequence (whole entry): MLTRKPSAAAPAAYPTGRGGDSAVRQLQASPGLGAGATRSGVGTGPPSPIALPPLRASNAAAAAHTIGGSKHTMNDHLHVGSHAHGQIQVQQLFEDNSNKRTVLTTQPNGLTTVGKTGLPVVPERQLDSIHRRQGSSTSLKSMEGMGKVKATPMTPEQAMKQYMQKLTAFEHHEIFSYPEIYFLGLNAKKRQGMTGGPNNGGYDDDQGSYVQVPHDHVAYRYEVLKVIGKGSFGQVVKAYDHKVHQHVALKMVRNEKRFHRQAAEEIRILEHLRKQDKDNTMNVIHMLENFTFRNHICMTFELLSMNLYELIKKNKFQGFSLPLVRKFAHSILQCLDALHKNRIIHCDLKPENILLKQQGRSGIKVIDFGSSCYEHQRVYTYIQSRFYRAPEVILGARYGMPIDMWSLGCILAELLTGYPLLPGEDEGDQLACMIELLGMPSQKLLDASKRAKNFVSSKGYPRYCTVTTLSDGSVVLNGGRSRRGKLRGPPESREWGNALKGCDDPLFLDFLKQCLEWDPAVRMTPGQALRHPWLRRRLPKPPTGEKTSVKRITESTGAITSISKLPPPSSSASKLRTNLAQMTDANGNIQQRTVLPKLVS
The series can be described thus: Inhibition of N-terminal GST tagged recombinant full-length human DYRK2 expressed in Escherichia coli at 1 uM.

Series [9] has as its target STE20/SPS1-related proline-alanine-rich protein kinase (Homo sapiens) (UniProt Q9UEW8). Description: Inhibition of N-terminal His tagged recombinant full-length human STK39 expressed in baculovirus infected Sf9 cells at 1 uM.
The nature of series [10]: Permeability of the compound at 10 umol/L incubated for 3 hrs by LC/MS/MS detection based PAMPA method. The series is classed as ADME. The settings on record: read-out: permeability. The procedure, abridged: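 PAMPA: donor buffer pH 7.4 holding 10 μmol/L compound; acceptor filter coated with GIT-0 lipid, acceptor sink buffer. 3 h at room temperature. Compound in donor and acceptor wells quantified by LC/MS/MS.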

In series [11] the target is CDK8/Cyclin C (Homo sapiens, UniProt P49336). The series can be described thus: Inhibition of GST-tagged human CDK8/CycC (04 to 109 residues) using kinase tracer 236 probe incubated for 60 mins by TR-FRET assay. The series is classed as protein-complex assay. Background: In TR-FRET formats the signal depends on donor and acceptor labels being close together.
Sequence of CDK8/Cyclin C (P49336 whole entry, the tested form may be a part): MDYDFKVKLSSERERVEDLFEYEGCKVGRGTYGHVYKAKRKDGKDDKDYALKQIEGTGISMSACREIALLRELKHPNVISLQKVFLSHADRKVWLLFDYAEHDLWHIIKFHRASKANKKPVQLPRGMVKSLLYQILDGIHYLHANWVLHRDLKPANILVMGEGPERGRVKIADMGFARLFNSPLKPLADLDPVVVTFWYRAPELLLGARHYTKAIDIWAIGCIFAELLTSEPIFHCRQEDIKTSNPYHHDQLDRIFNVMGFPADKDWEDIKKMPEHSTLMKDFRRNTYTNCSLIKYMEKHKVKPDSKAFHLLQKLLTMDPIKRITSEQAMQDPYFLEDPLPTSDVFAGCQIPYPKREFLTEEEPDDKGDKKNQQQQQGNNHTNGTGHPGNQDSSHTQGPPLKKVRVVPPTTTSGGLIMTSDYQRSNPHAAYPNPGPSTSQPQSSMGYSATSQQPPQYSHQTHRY
Sequence of CDK8/Cyclin C (P24863 whole entry, further chain, the tested form may be a part): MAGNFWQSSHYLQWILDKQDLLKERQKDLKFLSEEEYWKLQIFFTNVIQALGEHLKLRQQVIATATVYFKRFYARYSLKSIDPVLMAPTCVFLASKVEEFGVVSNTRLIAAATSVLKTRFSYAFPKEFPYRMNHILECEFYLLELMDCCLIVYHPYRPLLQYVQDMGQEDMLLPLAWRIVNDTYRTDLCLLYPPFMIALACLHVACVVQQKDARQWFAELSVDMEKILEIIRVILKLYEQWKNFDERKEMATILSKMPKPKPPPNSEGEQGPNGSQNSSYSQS
Series [12] is described as follows: Solubility in aqueous buffer solution at pH 6.8 by UV absorbance spectroscopy. The series is classed as physicochemical. Summed up:
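Compound in DMSO spiked into aqueous buffer pH 6.8 and incubated. Precipitate removed by filtration, dissolved compound quantified by UV absorbance of the filtrate.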

The target of series [13] is T1, Cyclin-dependent kinase 12. Description: Time dependent inhibition of human CDK12 incubated for 0 to 5 hrs using ULight-4E-BP1 (Thr37/Thr46) substrate by LANCE system based assay.
Target sequence in this assay (Q9NYV4 whole entry, looked up): as the sequence (Q9NYV4 whole entry) above
Series [14] deals with Cyclin-dependent kinase 13/Cyclin-K (Homo sapiens, UniProt Q14004). Description: Inhibition of N-terminal FLAG-tagged human full-length CDK13 (1 to 1512 residues)/N-terminal His-tagged CycK (1 to 580 residues) expressed in Sf9 cells assessed as reduction in ATP-dependent ULight-4E-BP1 (Thr37/Thr46) substrate peptide phosphorylation pre-incubated for 60 mins by LANCE Ultra assay.

Sequence of CDK9/cyclin T1 (O60563 whole entry, the tested form may be a part): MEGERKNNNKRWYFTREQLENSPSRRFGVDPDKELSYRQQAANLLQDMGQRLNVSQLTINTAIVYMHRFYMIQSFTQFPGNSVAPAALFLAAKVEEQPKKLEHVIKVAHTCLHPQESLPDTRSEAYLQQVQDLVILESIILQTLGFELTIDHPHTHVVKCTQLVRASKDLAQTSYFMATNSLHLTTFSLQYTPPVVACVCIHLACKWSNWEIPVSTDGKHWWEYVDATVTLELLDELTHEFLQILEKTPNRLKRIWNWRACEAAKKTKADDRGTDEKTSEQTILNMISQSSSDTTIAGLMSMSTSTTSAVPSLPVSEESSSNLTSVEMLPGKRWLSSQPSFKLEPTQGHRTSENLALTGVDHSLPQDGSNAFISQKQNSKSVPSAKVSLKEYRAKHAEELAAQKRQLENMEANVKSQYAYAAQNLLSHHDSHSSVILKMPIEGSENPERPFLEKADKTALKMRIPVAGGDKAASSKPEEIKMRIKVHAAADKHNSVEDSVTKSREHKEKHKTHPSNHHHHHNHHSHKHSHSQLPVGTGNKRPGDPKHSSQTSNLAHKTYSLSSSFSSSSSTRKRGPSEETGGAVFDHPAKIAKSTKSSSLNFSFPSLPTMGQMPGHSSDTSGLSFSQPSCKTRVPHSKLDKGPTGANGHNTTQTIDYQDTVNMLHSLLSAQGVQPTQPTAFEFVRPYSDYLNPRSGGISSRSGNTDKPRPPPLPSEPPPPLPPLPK
Sequence of CDK9/cyclin T1 (P50750 whole entry, the tested form may be a part): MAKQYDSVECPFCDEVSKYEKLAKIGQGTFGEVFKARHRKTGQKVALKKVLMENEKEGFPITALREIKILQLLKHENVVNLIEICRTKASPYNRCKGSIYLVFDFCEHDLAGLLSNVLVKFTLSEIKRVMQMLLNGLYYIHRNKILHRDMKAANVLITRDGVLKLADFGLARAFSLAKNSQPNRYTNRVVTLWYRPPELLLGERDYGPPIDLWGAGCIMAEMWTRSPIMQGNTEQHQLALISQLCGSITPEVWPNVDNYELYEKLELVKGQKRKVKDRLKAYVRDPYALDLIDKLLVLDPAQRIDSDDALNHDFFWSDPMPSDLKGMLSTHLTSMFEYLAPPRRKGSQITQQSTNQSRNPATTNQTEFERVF
Sequence of CDK12/Cyclin K (O75909 whole entry, the tested form may be a part): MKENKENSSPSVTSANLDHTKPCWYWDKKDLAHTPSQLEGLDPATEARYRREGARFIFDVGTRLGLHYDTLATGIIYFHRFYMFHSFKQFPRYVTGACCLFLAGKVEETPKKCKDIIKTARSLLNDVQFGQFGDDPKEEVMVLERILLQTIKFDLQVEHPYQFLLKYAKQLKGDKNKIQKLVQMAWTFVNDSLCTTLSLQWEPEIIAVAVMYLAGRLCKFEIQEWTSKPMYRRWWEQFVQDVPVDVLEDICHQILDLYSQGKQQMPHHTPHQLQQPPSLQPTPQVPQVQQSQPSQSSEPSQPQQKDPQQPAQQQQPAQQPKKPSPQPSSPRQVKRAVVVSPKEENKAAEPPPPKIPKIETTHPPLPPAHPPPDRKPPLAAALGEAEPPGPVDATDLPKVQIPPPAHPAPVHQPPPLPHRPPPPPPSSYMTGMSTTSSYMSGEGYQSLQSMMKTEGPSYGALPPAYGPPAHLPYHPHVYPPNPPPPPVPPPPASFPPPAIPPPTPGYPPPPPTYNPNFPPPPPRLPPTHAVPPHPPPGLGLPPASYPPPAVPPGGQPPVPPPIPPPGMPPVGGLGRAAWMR
Sequence of CDK12/Cyclin K (Q9NYV4 whole entry, the tested form may be a part): as the sequence (Q9NYV4 whole entry) above

As usually defined, the IC50 is the point on the concentration scale where inhibition reaches its midpoint. For `CC(C)C(=O)OC[C@@H]1O[C@@H](n2cnc(N)c3c(C(N)=O)c(Br)nc2-3)[C@@H](O)[C@@H]1O`, the IC50 in series [1] is 1.2 µM; in series [2], 0.259 µM; in series [3], 0.22 µM; in series [4], 0.11 µM.

By GI50 is commonly meant the concentration giving 50% growth inhibition. A low value points to more potent growth inhibition. In general, chromatographic logD refers to a lipophilicity value derived from retention on a column. A lower chromatographic logD goes with a more hydrophilic compound. Usually inhibition stands for how much of the control response was suppressed. Broadly, the solubility is the dissolved amount per volume that the medium holds. High values mean much dissolved substance, low ones little dissolved substance. Regarding `Cn1cc(-c2ccc(N(C(=O)NCc3ccccc3)[C@H]3CC[C@H](Nc4ccc(C#N)cn4)CC3)cc2)ccc1=O`, the 50% growth inhibitory concentration (GI50) in series [5] was determined as 0.8 µM. In [6], this compound gave a chromatographic logD of 2.4. In addition, the inhibition in series [7], in [8] and in series [9] was > 80% in each case. Further, the values for the IC50 in series [1], in [3] and in [11] were > 10 µM, 16 µM and > 10 µM, respectively. Besides, the Papp at 3 h, 10 µM in series [10] came out at 27.3 ×10⁻⁶ cm/s. Also, the concentration in solution in series [12] (solubility) came to 7.7 µg/mL (≈ 14.5 µM). The TDI entry in series [13] was “inactive”.

In the case of `Cn1cc(-c2ccc(N(C(=O)NCc3ccccc3)[C@H]3CC[C@@H](Nc4ccc(C#N)cn4)CC3)cc2)cn1`, the half-inhibitory concentration (IC50) in series [1] is > 10 µM; in series [14], > 10 µM; in series [3], > 30 µM; in series [4] it was > 30 µM; in series [11] it was > 10 µM.
